The test system of data set [1] is Meriones unguiculatus. In words: Inhibition of GR-73632-induced foot tapping in po dosed Mongolian gerbil assessed as duration of repetitive hind foot tapping administered 1 hr before GR-73632 challenge. As to conditions: read-out: ID50 (the source's name). It is filed as functional. Summed up: (§1)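 Male Mongolian gerbils (45-70 g), at least seven per group, received vehicle or compound orally (10 mL/kg) at 1, 2, 4 or 8 h before icv GR73632 (3 pmol/5 µL). Foot tapping was then scored. Doses were compared by ANOVA with Dunnett's test.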

The test system of data set [2] is Meriones unguiculatus. Nature of the data set: Inhibition of GR-73632-induced foot tapping in po dosed Mongolian gerbil assessed as duration of repetitive hind foot tapping administered 1 hr before GR-73632 challenge measured after 8 hrs. The conditions noted are these: read-out: ID50 (the source's name). It is filed as functional. The procedure, abridged:
as §1

Data set [3] has as its target T1, Substance-P receptor (Homo sapiens, UniProt P25103). The conditions noted are these: CHO.
In data set [4] the target is T1, Substance-P receptor. Nature of the data set: Displacement of [3H]substance P from human recombinant NK1 receptor expressed in CHO cells. It is filed as cell-based. (In a radioligand displacement assay an active substance lowers the binding of a labelled ligand.)
Data set [5] in a line: Plasma clearance in dog. It is filed as ADME, organism-based, Canis lupus familiaris.
Data set [6] has as its system Meriones unguiculatus. Nature of the data set: Inhibition of GR-73632-induced foot tapping in po dosed Mongolian gerbil assessed as duration of repetitive hind foot tapping administered 1 hr before GR-73632 challenge measured after 4 hrs. It is filed as functional. The conditions noted are these: read-out: ID50 (the source's name). The procedure, abridged: as §1
Data set [7] can be described thus: Plasma clearance in rat. It is filed as ADME, organism-based.
Data set [8] in a line: Bioavailability in rat. As to conditions: in vivo. It is filed as ADME, organism-based.
The test system of data set [9] is Meriones unguiculatus. Nature of the data set: Inhibition of GR-73632-induced foot tapping in po dosed Mongolian gerbil assessed as duration of repetitive hind foot tapping administered 1 hr before GR-73632 challenge measured after 2 hrs. It is filed as functional. The conditions noted are these: read-out: ID50 (the source's name). Summed up:
as §1

A short description of data set [10]: Ratio of drug level in brain to plasma in rat at 1 mg/kg, iv after 5 mins.
In data set [11] the target is T1, Substance-P receptor. The conditions noted are these: CHO. This is another data set of the same source.
A short description of data set [12]: Bioavailability in dog. It is filed as ADME, organism-based, Canis lupus familiaris. As to conditions: in vivo.
A short description of data set [13]: Half life in dog. It is filed as ADME, organism-based, Canis lupus familiaris. The conditions noted are these: in vivo.
The nature of data set [14]: Half life in rat. It is filed as ADME, organism-based. The conditions noted are these: in vivo.
The subject of data set [15] is Meriones unguiculatus. In words: Inhibition of GR-73632-induced foot tapping in po dosed Mongolian gerbil assessed as duration of repetitive hind foot tapping administered 1 hr before GR-73632 challenge measured after 1 hr. It is filed as functional. As to conditions: read-out: ID50 (the source's name). The procedure, abridged: as §1

T1 sequence (P25103 whole entry): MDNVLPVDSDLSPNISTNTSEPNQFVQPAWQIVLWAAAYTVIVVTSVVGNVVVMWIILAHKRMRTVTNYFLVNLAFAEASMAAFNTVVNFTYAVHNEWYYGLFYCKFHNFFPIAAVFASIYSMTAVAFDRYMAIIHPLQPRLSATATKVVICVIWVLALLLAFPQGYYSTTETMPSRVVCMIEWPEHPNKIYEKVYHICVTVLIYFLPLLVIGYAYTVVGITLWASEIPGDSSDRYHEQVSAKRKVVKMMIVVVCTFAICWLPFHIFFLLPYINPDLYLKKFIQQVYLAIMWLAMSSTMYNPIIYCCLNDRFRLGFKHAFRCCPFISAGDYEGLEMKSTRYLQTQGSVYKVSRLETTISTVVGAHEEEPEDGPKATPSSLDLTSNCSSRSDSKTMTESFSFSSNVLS

On to `Cc1cc(F)ccc1[C@H]1CNCCN1C(=O)N(C)Cc1cc(C(F)(F)F)cc(C(F)(F)F)c1`, for which the ED50 amounted to 0.2 mg/kg in the data set on Meriones unguiculatus [1] and 0.3 mg/kg with Meriones unguiculatus [2].

In the case of `CC(=O)O.Cc1cc(F)ccc1[C@H]1CNCCN1C(=O)N(C)[C@@H](C)c1cc(C(F)(F)F)cc(C(F)(F)F)c1`, in the data set with Meriones unguiculatus [1], the ED50 was 0.036 mg/kg.

On Substance-P receptor [3], `Cc1cc(F)ccc1N1CCNCC1C(=O)N(C)Cc1cc(C(F)(F)F)cc(C(F)(F)F)c1` (centres undefined) registered a negative logarithm of the Kb (pKb) of 8.56. Besides, the inhibitory constant (Ki) at Substance-P receptor [4] was 8.71 nM.

For `Cc1cc(F)ccc1[C@@H]1CNCCN1C(=O)N(C)Cc1cc(C(F)(F)F)cc(C(F)(F)F)c1`, in the data set on Meriones unguiculatus [1], the ED50 was 5.6 mg/kg. Further, at Substance-P receptor [4], the Ki is 18.2 nM.

In the case of `Cc1cc(F)ccc1C1CNCCN1C(=O)N(C)Cc1cc(C(F)(F)F)cc(C(F)(F)F)c1` (racemic), the inhibition constant Ki at Substance-P receptor [4] was 1.29 nM.

For `Cc1cc(F)ccc1[C@H]1CNCCN1C(=O)N(C)[C@H](C)c1cc(C(F)(F)F)cc(C(F)(F)F)c1` [VESTIPITANT], the clearance in data set [5] amounted to 15 mL/min/kg; in [7], 19 mL/min/kg. This compound displayed a pKb on Substance-P receptor [3] of 9.87. Also, the ED50 in the data set on Meriones unguiculatus [6] stood at 2 µg/kg; in the data set with Meriones unguiculatus [9], 7 µg/kg; in the data set with Meriones unguiculatus [1] it was 0.014 mg/kg; in the data set on Meriones unguiculatus [2], 0.027 mg/kg; in the data set with Meriones unguiculatus [15], 0.014 mg/kg. Besides, the bioavailability in [8] was 44%; in [12], 71%. In addition, in [10], the Kp at 5 min amounted to 1.3. On Substance-P receptor [11], this compound returned a T1/2 of 59.7 min. Moreover, the half-life in data set [13] is 660 min; in data set [14] it was 300 min.

As to `COc1ccc(-n2nnnc2C(F)(F)F)cc1CN[C@H]1CCCN[C@H]1c1ccccc1` [VOFOPITANT], in the data set with Meriones unguiculatus [1], the ED50 is 0.6 mg/kg. The inhibition constant Ki on Substance-P receptor [4] is 0.0501 nM.

The pKb is the Kb on a negative log10 scale, so that one unit is a factor of ten. Low readings indicate a large Kb, high ones a small Kb. In general, Ki refers to a measure of affinity in units of concentration, obtained from inhibition or displacement. What is called clearance is the rate of elimination divided by the concentration. Higher therefore signals efficient removal. The term bioavailability denotes the share of a dose that reaches the circulation, judged against a reference dose that is usually intravenous. Read a high bioavailability as much systemic uptake. As usually defined, the Kp is tissue or fluid exposure divided by exposure in the circulation. The term half-life denotes the time in which the quantity being followed falls by half. Lower therefore signals rapid decline.

(Values after ChEMBL document CHEMBL1138498 (J Med Chem, 2009).)
